Our source for the growth values is ChEMBL document CHEMBL4406880, “Design, synthesis, and bioactivity of dihydropyrimidine derivatives as kinesin spindle protein inhibitors” (Bioorg Med Chem, 2019).

Holding throughout (assay type): functional
One assay has as its system HCT-15. The assay can be described thus: Growth inhibition of human HCT15 cells assessed as growth percentage at 10 uM incubated for 48 hrs by sulforhodamine B assay relative to control. The settings on record: HCT-15, 48 h, read-out: Activity. Put shortly: (§1)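 NCI-60 one-dose screen: cells in RPMI 1640 with 5% FBS and 2 mM L-glutamine, plated at 5,000–40,000 cells/well and preincubated 24 h at 37 °C, 5% CO2. Compound is added from a DMSO stock to a final 10 µM and incubated 48 h. Cells are TCA-fixed and stained with sulforhodamine B, read at 515 nm. Output is % growth versus untreated control, with a time-zero plate.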
A general note: In SRB staining, fixed cells bind dye roughly in proportion to their protein.

A further assay concerns UACC-62. Description: Growth inhibition of human UACC62 cells assessed as growth percentage at 10 uM incubated for 48 hrs by sulforhodamine B assay relative to control. To be noted: UACC-62, 48 h, read-out: Activity. An outline of the steps:
(§2)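 NCI-60 single-dose screen. Cells were grown in RPMI 1640 with 5% FBS and 2 mM L-glutamine and plated at 5,000–40,000 cells/well. After an overnight preincubation at 37 °C in 5% CO2, compound was added at a final 10 µM from a DMSO stock, with DMSO/PBS controls. After 48 h, cells were TCA-fixed and stained with 0.4% SRB, and absorbance was read at 515 nm. Growth is given as a percentage of untreated control.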

The next assay relates to RXF 393. Description: Growth inhibition of human RXF393 cells assessed as growth percentage at 10 uM incubated for 48 hrs by sulforhodamine B assay relative to control. The settings on record: RXF 393, 48 h, read-out: Activity. An outline of the steps:
as §2

A further assay deals with SK-OV-3. Description: Growth inhibition of human SKOV3 cells assessed as growth percentage at 10 uM incubated for 48 hrs by sulforhodamine B assay relative to control. To be noted: SK-OV-3, 48 h, read-out: Activity. An outline of the steps: as §2
The next assay deals with DU-145. The assay can be described thus: Growth inhibition of human DU145 cells assessed as growth percentage at 10 uM incubated for 48 hrs by sulforhodamine B assay relative to control. The settings on record: DU-145, 48 h, read-out: Activity. Put shortly: as §1
The test system of another assay is LOX IMVI. The assay can be described thus: Growth inhibition of human LOXIMVI cells assessed as growth percentage at 10 uM incubated for 48 hrs by sulforhodamine B assay relative to control. To be noted: read-out: Activity. An outline of the steps:
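NCI-60 one-dose screen. Cells in RPMI 1640 with 5% FBS and 2 mM L-glutamine, seeded at 5,000–40,000 cells/well according to doubling time, and preincubated overnight at 37 °C, 5% CO2. A time-zero plate was TCA-fixed at drug addition. Compound from DMSO stock, final 10 µM, 48 h; DMSO vehicle controls. Fixation with TCA, 10% final (16% for suspension cells). SRB stain, Tris solubilization, A515. Result given as % growth versus untreated cells.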

A further assay deals with RPMI-8226. The assay can be described thus: Growth inhibition of human RPMI8226 cells assessed as growth percentage at 10 uM incubated for 48 hrs by sulforhodamine B assay relative to control. To be noted: RPMI-8226, 48 h, read-out: Activity. An outline of the steps: as §2
The test system of the next assay is SN12C. The assay can be described thus: Growth inhibition of human SN12C cells assessed as growth percentage at 10 uM incubated for 48 hrs by sulforhodamine B assay relative to control. To be noted: read-out: Activity. Put shortly: as §2
The test system of another assay is BT-549. The assay can be described thus: Growth inhibition of human BT549 cells assessed as growth percentage at 10 uM incubated for 48 hrs by sulforhodamine B assay relative to control. To be noted: BT-549, 48 h, read-out: Activity. Put shortly:
as §1

The structures appear in SMILES notation.

As for `CC1=C(C(=O)OC(C)C)C(c2ccc3c(c2)OCO3)NC(=O)N1` (racemic), the growth at 10 µM in the assay with HCT-15 was determined as 99.7%; with UACC-62, 94.9%; with RXF 393 it was 113%; in the assay with SK-OV-3, 105%; with DU-145, 108%; in the assay on LOX IMVI it was 96.3%. Also, the growth at 10 µM in the assay with RPMI-8226 is 101%; in the assay with SN12C, 92.3%; in the assay with BT-549 it was 93.7%.

Turning to `COCCOC(=O)C1=C(C)NC(=S)N(C(C)=O)C1c1ccc2c(c1)OCO2` (racemic), the growth at 10 µM with HCT-15 is 103%; in the assay with UACC-62, 98.2%; with RXF 393, 111%; in the assay on SK-OV-3, 97%; in the assay with DU-145, 106%; in the assay with LOX IMVI it was 97.2%. The growth at 10 µM was 97.7% with RPMI-8226, 96.7% in the assay on SN12C and 103% with BT-549.

On to `O=C1NC2=C(C(=O)c3ccccc32)C(c2ccc3c(c2)OCO3)N1` (racemic), for which the growth at 10 µM in the assay with HCT-15 was determined as 105%; with UACC-62, 101%; in the assay with RXF 393, 98.8%; with SK-OV-3 it was 104%; with DU-145, 114%; in the assay on LOX IMVI, 96.8%. In addition, the growth at 10 µM was 107% in the assay on RPMI-8226, 100% with SN12C and 102% in the assay with BT-549.

As to `COCCOC(=O)C1=C(C)NC(=S)NC1c1ccc2c(c1)OCO2` (racemic), the growth at 10 µM in the assay on HCT-15 amounted to 102%; in the assay on UACC-62, 102%; in the assay with RXF 393, 101%; in the assay on SK-OV-3, 103%; with DU-145 it was 108%; with LOX IMVI, 101%. Besides, the results for the growth at 10 µM with RPMI-8226, in the assay with SN12C and in the assay on BT-549 were 105%, 104% and 109%, respectively.

Consider `CC1=C(C(=O)OCc2ccccc2)C(c2ccc3c(c2)OCO3)NC(=O)N1` (racemic), for which the growth at 10 µM worked out at 98.1% in the assay with HCT-15; 86.6% in the assay with UACC-62; 102% with RXF 393; 105% with SK-OV-3; 107% with DU-145; 97.9% in the assay on LOX IMVI. For the same compound, the values for the growth at 10 µM in the assay on RPMI-8226, in the assay on SN12C and in the assay on BT-549 were 89.1%, 101% and 80.2%, respectively.

On to `CC1=C(C(=O)OCC(C)C)C(c2ccc3c(c2)OCO3)NC(=S)N1` (racemic), for which the growth at 10 µM in the assay on HCT-15 turned out to be 100%; in the assay on UACC-62, 90.3%; in the assay with RXF 393 it was 100%; with SK-OV-3, 106%; in the assay with DU-145, 109%; with LOX IMVI, 96.3%. Also, the growth at 10 µM in the assay on RPMI-8226 turned out to be 84%; in the assay on SN12C, 106%; with BT-549 it was 95%.

Turning to `CC1=C(C(=O)OC(C)C)C(c2ccc3c(c2)OCO3)NC(=S)N1` (racemic), the growth at 10 µM turned out to be 100% with HCT-15; 85.2% in the assay on UACC-62; 106% with RXF 393; 105% in the assay with SK-OV-3; 109% with DU-145; 97.3% with LOX IMVI. The growth at 10 µM amounted to 87.7% in the assay on RPMI-8226, 105% in the assay with SN12C and 96% in the assay on BT-549.

As to `CC(=O)N1C(=S)NC(C)=C(C(=O)OCC(C)C)C1c1ccc2c(c1)OCO2` (racemic), the growth at 10 µM with HCT-15 amounted to 93.3%; with UACC-62 it was 85.7%; in the assay on RXF 393, 106%; in the assay on SK-OV-3 it was 100%; in the assay on DU-145, 99.6%; with LOX IMVI, 97.5%. Moreover, the growth at 10 µM was determined as 54.8% with RPMI-8226, 94.8% in the assay on SN12C and 86.1% in the assay on BT-549.

Turning to `O=C1C2=C(NC(=S)NC2c2ccc3c(c2)OCO3)c2ccccc21` (racemic), the growth at 10 µM was 105% in the assay on HCT-15; 99.7% in the assay on UACC-62; 107% in the assay with RXF 393; 103% in the assay on SK-OV-3; 112% in the assay on DU-145; 99.2% with LOX IMVI. For the same compound, the growth at 10 µM turned out to be 103% with RPMI-8226, 95.8% in the assay on SN12C and 101% in the assay on BT-549.

Regarding `CC(=O)N1C(=S)NC(C)=C(C(=O)OC(C)C)C1c1ccc2c(c1)OCO2` (racemic), the growth at 10 µM in the assay on HCT-15 stood at 99.3%; in the assay on UACC-62, 95.6%; in the assay on RXF 393, 111%; with SK-OV-3, 104%; in the assay on DU-145, 104%; in the assay with LOX IMVI, 98.8%. Further, the growth at 10 µM with RPMI-8226 turned out to be 73.9%; with SN12C, 93.1%; with BT-549, 99.3%.

Take `CC1=C(C(=O)c2ccccc2)C(c2ccc3c(c2)OCO3)NC(=O)N1` (racemic): the growth at 10 µM with HCT-15 amounted to 99.8%; in the assay on UACC-62, 94.3%; in the assay with RXF 393 it was 109%; in the assay with SK-OV-3, 109%; with DU-145, 105%; in the assay with LOX IMVI, 97.3%. Also, the growth at 10 µM with RPMI-8226 is 100%; with SN12C it was 97%; in the assay with BT-549, 95.6%.

With `COCCOC(=O)C1=C(C)NC(=O)NC1c1ccc2c(c1)OCO2` (racemic), the growth at 10 µM came out at 101% in the assay with HCT-15; 96% in the assay on UACC-62; 94.6% in the assay on RXF 393; 98.8% with SK-OV-3; 108% in the assay with DU-145; 98.6% with LOX IMVI. Besides, the growth at 10 µM in the assay with RPMI-8226 amounted to 101%; with SN12C, 102%; in the assay with BT-549, 106%.

Consider `CC1=C(C(=O)OCc2ccccc2)C(c2ccc3c(c2)OCO3)NC(=S)N1` (racemic), for which the growth at 10 µM with HCT-15 was determined as 96.5%; in the assay on UACC-62, 91.2%; with RXF 393, 94.4%; in the assay on SK-OV-3, 109%; in the assay on DU-145, 101%; in the assay on LOX IMVI, 98.5%. Moreover, the growth at 10 µM came out at 76.5% in the assay on RPMI-8226, 96.8% with SN12C and 103% with BT-549.

Take `CC(=O)C1=C(C)NC(=O)NC1c1ccc2c(c1)OCO2` (racemic): the growth at 10 µM with HCT-15 was 106%; with UACC-62, 98.9%; in the assay with RXF 393 it was 95.2%; in the assay with SK-OV-3, 103%; with DU-145, 118%; in the assay with LOX IMVI, 96.4%. For the same compound, the growth at 10 µM in the assay on RPMI-8226 was found to be 103%; in the assay with SN12C it was 102%; with BT-549, 112%.

Take `CC(=O)C1=C(C)NC(=S)NC1c1ccc2c(c1)OCO2` (racemic): the growth at 10 µM came out at 108% in the assay with HCT-15; 98.6% with UACC-62; 102% with RXF 393; 102% in the assay with SK-OV-3; 111% in the assay with DU-145; 98.7% in the assay on LOX IMVI. Moreover, the growth at 10 µM in the assay with RPMI-8226 turned out to be 105%; in the assay on SN12C, 104%; in the assay on BT-549, 108%.

On to `CC1=C(C(=O)OCC(C)C)C(c2ccc3c(c2)OCO3)NC(=O)N1` (racemic), for which the growth at 10 µM in the assay on HCT-15 amounted to 101%; in the assay on UACC-62 it was 98.5%; with RXF 393, 101%; in the assay with SK-OV-3, 108%; in the assay on DU-145, 109%; in the assay with LOX IMVI it was 96.5%. Also, the figures for the growth at 10 µM with RPMI-8226, with SN12C and in the assay on BT-549 were 99.9%, 105% and 99.4%, respectively.
